Source: PubChem BioAssay (Broad Institute)
Ecoli rRNA inh: selective bacterial rRNA inhibition in E. coli. E. coli WT GFP vs humanized-ribosome RFP mutants, fluorescence, 24 h; active compounds read low; DMSO median 0, no signal -100. GFP signal change (wild-type ribosome), % (test concentration not listed). actives 1.6% (n = 350,000). AID 720706;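 active means significant combined selectivity score with lowered wild-type GFP, culture density cut under 30%, mutant RFP and density less affected; inactive means any of these conditions unmet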
Statin myotox sup: suppression of simvastatin myotoxicity | actives 0.78% (n = 330,000) | rescue of ATP level, % at 7.49 µM | C2C12 myotubes + simvastatin, ATP luminescence, 48 h; scaled: DMSO 0, geranylgeraniol control 100;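 active means mean ATP rescue above about 67%, or every replicate alone reaching that limit, limit read from the data, passing the limit was not always enough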;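 further: myotubes were challenged with 10 µM simvastatin during compound exposure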
PGC1a acetyl inh: PGC1a acetylation modulation, inhibitor mode; U2OS PGC1a acetylation, AlphaScreen anti-acetyl-lysine; with virally co-expressed GCN5 acetyltransferase; inhibition, % at 15.6 µM; actives 0.17% (n = 350,000);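 active means every replicate shows inhibition of at least 40%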;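 further: 0% = neutral control wells and 100% = positive control wells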
SIRT5 block: blocks human SIRT5 desuccinylation of peptide; inhibition, % at 15 µM; actives 1.1% (n = 330,000); Q9NXA8; Purified SirT5, succinyl-peptide AMC, trypsin-coupled fluorescence; in the data active means inhibition above about 15%
Target sequence (Q9NXA8 whole entry, looked up): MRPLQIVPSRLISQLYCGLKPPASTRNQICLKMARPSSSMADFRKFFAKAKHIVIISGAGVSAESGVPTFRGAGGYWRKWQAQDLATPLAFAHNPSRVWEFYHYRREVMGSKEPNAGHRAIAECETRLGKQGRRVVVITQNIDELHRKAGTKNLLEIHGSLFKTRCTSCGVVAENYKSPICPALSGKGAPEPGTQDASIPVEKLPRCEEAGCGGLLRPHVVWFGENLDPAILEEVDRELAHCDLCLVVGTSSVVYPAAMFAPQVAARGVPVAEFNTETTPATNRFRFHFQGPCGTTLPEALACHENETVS
S100A4 inh HTS: blocks human S100A4 binding to myosin IIA peptide | P26447 | S100A4/TAMRA-MyoIIA peptide fluorescence polarization | inhibition, % at 10.7 µM | actives 0.14% (n = 360,000) | AID 652163;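 active means mean inhibition of at least 70% across replicates, with every replicate also reaching that level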
Target sequence (P26447 whole entry, looked up): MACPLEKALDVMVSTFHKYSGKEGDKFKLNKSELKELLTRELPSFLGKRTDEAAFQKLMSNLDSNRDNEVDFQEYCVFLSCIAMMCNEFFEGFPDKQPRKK
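Material: human S100A4 monomer with TAMRA-labelled myosin IIA peptide; buffer or medium: HEPES pH 7.2 with CaCl2, KCl, NaCl, DTT, Triton; compound dosing: one concentration per compound; schedule: 5 min incubation before reading; benchmarks: neutral control DMSO, positive control TFP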
Cneo AK release: causes C. neoformans cell lysis | actives 0.2% (n = 360,000) | lysis activity, % at 15 µM | adenylate kinase release luminescence, 4 h; normalised: neutral wells 0, clomiphene wells 100;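 active means mean lysis activity across replicates of at least 80%, whatever share of replicates individually reach that level; inactive means mean lysis activity below 80%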
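Material – log-phase Cryptococcus neoformans yeast cells · Input – 5 × 10^6 yeast cells/mL · Medium – fresh YPD growth medium · Doses – single compound concentration per well · Timing – static 4 h at 37 °C with compound, 1 h detection · Detection – adenylate kinase release luminescence · Read-out – signal increase indicating cell lysis · Control set – Clomiphene as positive lysis control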
The depositor's hits bear a star; · = no result shown; ! = not confirmed by another sample. This is a sample that favours compounds with a hit; in the whole collection about 3% have one here.

SMILES | Ecoli rRNA inh | Statin myotox sup | PGC1a acetyl inh | SIRT5 block | S100A4 inh HTS | Cneo AK release
CN1[C@@H]2c3ccc(-c4cccnc4)c(=O)n3C[C@@H]2[C@@H](CO)[C@@H]1C(=O)NCC1CCCCC1 | -1.5 | 19.3 | · | -2.3 | 0.7 | -1.5
COc1cccc(S(=O)(=O)N[C@@H]2CC[C@H](CCN)O[C@@H]2CO)c1 | 3.5 | -3.3 | 4.3 | 2.3 | 14.2 | 48.1
CCN(CC)C(=O)CN(c1ccc(F)c(Cl)c1)S(C)(=O)=O | · | 69.5* | 6.6 | · | · | 18.1
C[C@@H]1CCCCO[C@H](CN(C)C)[C@H](C)CN([C@H](C)CO)C(=O)c2cc(NS(=O)(=O)c3ccccc3)ccc2O1 | 0.3 | -22.0 | 3.4 | · | · | ·
O=C(Nc1ccccc1N1CCN(C(=O)c2ccccc2)CC1)c1ccc([N+](=O)[O-])o1 | -25.1* | 10.7 | · | -0.9 | -2.3 | 1.9
C[C@@H]1CN([C@H](C)CO)S(=O)(=O)c2ccc(Br)cc2O[C@H]1CN(C)Cc1ccncc1 | -17.3 | -40.9 | 20.5 | 2.5 | 2.8 | 57.1
C[C@H](CO)N1C[C@H](C)[C@H](CN(C)Cc2ccc(-c3ccccc3)cc2)Oc2cc(C#CC(C)(C)O)ccc2S1(=O)=O | -3.8 | -17.9 | -4.9 | 19.9* | 3.2 | 3.5
CN(C)CCCNC(=O)[C@@H]1[C@@H](CO)[C@@H]2Cn3c(ccc(-c4cccc(F)c4)c3=O)[C@H]1N2 | 3.8 | · | 7.0 | -38.8 | -1.5 | ·
CC1=C(C(=O)OCc2ccccc2)C(c2ccc3ccccc3c2)NC(=O)N1CCCC(=O)O (stereo not drawn) | -16.0* | -2.5 | -2.5 | · | 8.0 | -4.7
COc1ccc(C(=O)Nc2ccccc2C(=O)NCCCn2ccnc2)cc1 | · | · | -7.7 | · | 4.3 | -0.2
Cc1nc2c(-c3ccc(Cl)cc3)c(C)[nH]n2c(=O)c1Cc1ccccc1 | -52.3 | · | 6.9 | 17.1* | 1.2 | ·
Cc1nn(C)cc1CN(C)C(=O)c1ccc(OC2CCN(Cc3ccccn3)CC2)cc1 | 0.5 | 0.1 | -0.8 | -0.7 | 40.7 | 0.6
CC(=NNC(=S)N(Cc1ccccn1)Cc1ccccn1)c1cnccn1 | -15.7* | · | · | -1.4 | 2.2 | ·
COc1ccc2ccccc2c1C1CC(=O)N2CN(C3CCCCC3)CSC2=C1C#N (stereo not drawn) | 6.7 | 9.7 | · | 16.9* | -0.5 | 0.5
CO[C@@H]1CN(C)C(=O)c2cc(NC(=O)NC(C)C)ccc2OC[C@@H](C)N(C(=O)CN(C)C)C[C@H]1C | 2.1 | -1.1 | 0.2 | 1.8 | 4.0 | -3.3
Cc1cc(C(C)(C)C)oc1C(=O)N(CC(=O)NC1CCCC1)Cc1ccccc1 | · | -4.7 | · | · | · | -0.5
O=C(OCc1ccccc1)N1CCC2CC1c1cc(-c3ccc(F)cc3)ccc12 (stereo not drawn) | 0.8 | 4.5 | 62.8* | -6.9 | -6.3 | 0.6
Cc1ccc(S(=O)(=O)N2C[C@@H](O)COC[C@@H]3O[C@H](CC(=O)NCc4ccc5c(c4)OCO5)CC[C@H]32)cc1 | -4.4 | 6.6 | -7.5 | 7.3 | -3.4 | 109.3*
CNC[C@@H]1Oc2ccc(NS(=O)(=O)c3ccc(Cl)cc3)cc2CC(=O)N([C@@H](C)CO)C[C@@H]1C | 3.2 | -0.5 | -4.4 | 1.4 | -1.7 | -2.2
CC(C)c1ccc(NC(=O)c2n[nH]c(=O)c3ccccc23)cc1 | 3.9 | -13.3 | 108.0* | -2.9 | 1.2 | ·
COc1ccc(S(=O)(=O)N[C@H]2CC[C@H](CC(=O)O)O[C@H]2CO)cc1 | -0.7 | 4.3 | 8.2 | -2.2 | 6.8 | 1.9
CCC(=O)NC[C@H]1[C@@H](c2ccccc2)[C@H](CO)N1C(=O)C1CCC1 | 2.5 | 3.6 | 1.1 | 20.2* | 1.7 | 8.3
COc1ccc(-n2cc(-c3ccccc3)c3c(NCCCN4CCOCC4)ncnc32)cc1 | -55.5 | · | -1.5 | 3.0 | -5.9 | ·
C[C@H](CO)N1C[C@H](C)[C@@H](CN(C)CC2CC2)Oc2c(NC(=O)Nc3ccc(F)cc3)cccc2C1=O | -1.4 | 17.0 | · | -3.5 | -14.2 | -7.9
Cc1nnc(SCC(=O)N2CC(=O)Nc3ccccc32)s1 | 8.8 | · | -2.3 | -3.2 | -3.6 | ·
SMILES | Ecoli rRNA inh | Statin myotox sup | PGC1a acetyl inh | SIRT5 block | S100A4 inh HTS | Cneo AK release
COC(=O)C1=C(C)Nc2nc(-c3ccccc3)nn2C1c1ccc(C)o1 (stereo not drawn) | -22.1* | 30.7 | -11.8 | · | -4.1 | -1.6
Nn1c(=S)[nH]c2sc3c(c2c1=O)CCCC3 | -20.5* | · | · | 1.4 | -1.7 | ·
COC(=O)c1cn(C[C@H](Cc2ccccc2)NC(=O)c2ccccc2)nn1 | · | · | -1.3 | -7.2 | 2.1 | 0.5
Cc1ccc(S(=O)(=O)N2CCN(C(=O)COC(=O)c3nc(Cl)ccc3Cl)CC2)c(C)c1 | -2.3 | -4.0 | -3.9 | -7.4 | 0.9 | -0.8
C[C@@H]1CN([C@H](C)CO)C(=O)CCCn2nncc2CO[C@@H]1CN(C)S(=O)(=O)c1ccc2ccccc2c1 | 3.5 | -5.6 | -8.9 | 0.7 | 93.1*! | -1.0
O=C(C[C@H]1C[C@H]2c3cc(NC(=O)C4CCC4)ccc3O[C@H]2[C@@H](CO)O1)NC1CCCCC1 | 0.6 | -5.3 | 5.3 | · | · | ·
O=C(CN1C(=O)NC(Cc2ccccc2)C1=O)Nc1ccc(F)c(Cl)c1 (stereo not drawn) | -28.1* | 31.7 | 2.1 | -12.4 | -14.4 | -0.4
COc1ccc(N2CCN(C(=O)c3oc4ccccc4c3NC(=O)Cc3cccc(OC)c3)CC2)cc1 | -0.5 | 22.1 | -7.8 | 3.2 | 2.3 | -1.1
C[C@H](CO)N1C[C@H](C)[C@@H](CN(C)S(=O)(=O)c2ccccc2)OCCCC[C@H](C)Oc2ccc(N(C)C)cc2C1=O | -4.1 | 91.6* | -0.9 | 1.4 | -17.7 | 0.1
Cc1ccc(S(=O)(=O)N(C)Cc2ccc(-c3nnco3)cc2)cc1 | · | 108.1* | -11.4 | · | · | -0.2
O=C(C[C@H]1CC[C@@H]2[C@H](COC[C@@H](O)CN2S(=O)(=O)c2ccccc2)O1)NCC1CCCCC1 | · | 16.8 | -6.2 | 100.2* | -28.7 | -0.8
OC(CNCc1ccccc1)COc1ccccc1 (stereo not drawn) | 14.7 | 18.7 | -17.1 | 24.0* | -23.5 | -0.6
O=C(NCCc1cccs1)c1ccc(CS(=O)Cc2ccc(Cl)cc2)o1 (stereo not drawn) | -24.2* | 17.9 | -2.7 | 1.0 | -4.2 | -0.6
